Results as given in ChEMBL document CHEMBL3286367, “Synthesis of new class of spirocarbocycle derivatives by multicomponent domino reaction and their evaluation for antimicrobial, anticancer activity and molecular docking studies” (2014).
Converted amounts (≈) assume the structure as drawn. The source made the active and inactive calls. No cut-off for these calls is given here.

Experiments:
Micrococcus luteus [1] = assay: Antimicrobial activity against Micrococcus luteus MTCC 106 assessed as zone of inhibition at 1 mg/disc after 24 hrs incubation by disc diffusion assay; format: functional
Summary of the method: (§1)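 Inocula grown in Mueller Hinton broth for 24 h at 37 °C and swabbed onto Mueller Hinton agar. Discs carried 1 mg compound each and stood 30 min at room temperature before 24 h incubation at 37 °C. Solvent as negative control. Inhibition zones recorded in mm; experiment done twice.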

Shigella flexneri [2] = assay: Antimicrobial activity against Shigella flexneri MTCC 1457 assessed as absence of visible growth after 24 hrs
Micrococcus luteus [3] = assay: Antimicrobial activity against Micrococcus luteus MTCC 106 assessed as absence of visible growth after 48 to 72 hrs; format: functional
Proteus vulgaris [4] = assay: Antimicrobial activity against Proteus vulgaris MTCC 1771 assessed as zone of inhibition at 1 mg/disc after 24 hrs incubation by disc diffusion assay; format: functional; summary of the method: as §1
[5] = test system: Staphylococcus epidermidis; assay: Antimicrobial activity against Staphylococcus epidermidis MTCC 3615 assessed as zone of inhibition at 1 mg/disc after 24 hrs incubation by disc diffusion assay; format: functional; summary of the method: as §1
[6] = test system: Staphylococcus epidermidis; assay: Antimicrobial activity against Staphylococcus epidermidis MTCC 3615 assessed as absence of visible growth after 24 hrs
Klebsiella aerogenes [7] = assay: Antimicrobial activity against Enterobacter aerogenes MTCC 111 assessed as absence of visible growth after 48 to 72 hrs; format: functional
Salmonella typhimurium [8] = assay: Antimicrobial activity against Salmonella typhimurium MTCC 1251 assessed as zone of inhibition at 1 mg/disc after 24 hrs incubation by disc diffusion assay; format: functional, Salmonella enterica subsp. enterica serovar Typhimurium; details: for inhibition: Salmonella enterica subsp. enterica serovar Typhimurium; summary of the method: as §1
Staphylococcus aureus [9] = assay: Antimicrobial activity against methicillin-resistant Staphylococcus aureus assessed as absence of visible growth after 48 to 72 hrs; format: functional
Summary of the method: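 Broth two-fold serial dilution in 96-well plates, 1000 to 7.81 µg/mL, compound dissolved in DMSO (2%). Inoculum grown in Mueller Hinton broth 24 h at 37°C. Streptomycin positive control. 5 µl of tested broth plated on MHA; MIC is the lowest concentration inhibiting visible growth on agar.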

Candida albicans = assay: Antifungal activity against Candida albicans MTCC 227 assessed as zone of inhibition at 1 mg/disc after 48 hrs incubation by disc diffusion assay; format: functional
Summary of the method: (§2)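 Disc diffusion on Mueller Hinton agar with swabbed cultures, 1 mg compound per disc. Discs stood 30 min at room temperature for diffusion, then plates incubated 48 h at 28 °C. Solvent as negative control. Yeast pre-grown in Sabouraud dextrose broth at 28 °C for 48-72 h; filamentous fungal spores came from SDA slants grown 10 days at 28 °C. Zone diameters in mm; run twice.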

Staphylococcus aureus [10] = assay: Antimicrobial activity against Staphylococcus aureus MTCC 96 assessed as zone of inhibition at 1 mg/disc after 24 hrs incubation by disc diffusion assay; format: functional; summary of the method: as §1
Proteus vulgaris [11] = assay: Antimicrobial activity against Proteus vulgaris MTCC 1771 assessed as absence of visible growth after 48 to 72 hrs; format: functional
Klebsiella aerogenes [12] = assay: Antimicrobial activity against Enterobacter aerogenes MTCC 111 assessed as zone of inhibition at 1 mg/disc after 24 hrs incubation by disc diffusion assay; format: functional; summary of the method: as §1
Staphylococcus aureus [13] = assay: Antimicrobial activity against methicillin-resistant Staphylococcus aureus assessed as zone of inhibition at 1 mg/disc after 24 hrs incubation by disc diffusion assay; format: functional
Summary of the method: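 Inoculum grown in Mueller Hinton broth 24 h at 37°C, swabbed onto Mueller Hinton agar and dried 10 min. Discs loaded at 1 mg/disc, then 30 min at room temperature for diffusion. Plates incubated 24 h at 37°C. Solvent negative control; streptomycin positive control. Zone of inhibition read in mm; experiment done twice.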

Klebsiella pneumoniae [14] = assay: Antimicrobial activity against Klebsiella pneumonia MTCC 109 assessed as zone of inhibition at 1 mg/disc after 24 hrs incubation by disc diffusion assay; format: functional; summary of the method: as §1
Malassezia pachydermatis = assay: Antifungal activity against Malassezia pachydermatis assessed as zone of inhibition at 1 mg/disc after 48 hrs incubation by disc diffusion assay; format: functional; summary of the method: as §2
Staphylococcus aureus [15] = assay: Antimicrobial activity against Staphylococcus aureus MTCC 96 assessed as absence of visible growth after 48 to 72 hrs; format: functional
Shigella flexneri [16] = assay: Antimicrobial activity against Shigella flexneri MTCC 1457 assessed as zone of inhibition at 1 mg/disc after 24 hrs incubation by disc diffusion assay; format: functional; summary of the method: as §1
Salmonella typhimurium [17] = assay: Antimicrobial activity against Salmonella typhimurium MTCC 1251 assessed as absence of visible growth after 48 to 72 hrs; format: functional, Salmonella enterica subsp. enterica serovar Typhimurium; details: Salmonella enterica
Klebsiella pneumoniae [18] = assay: Antimicrobial activity against Klebsiella pneumonia MTCC 109 assessed as absence of visible growth after 24 hrs

| Compound | inhibition zone (IZ) (Micrococcus luteus [1]) | MIC (Shigella flexneri [2]) | MIC (Micrococcus luteus [3]) | inhibition zone (IZ) (Proteus vulgaris [4]) | inhibition zone (IZ) [5] | MIC [6] | MIC (Klebsiella aerogenes [7]) | inhibition zone (IZ) (Salmonella typhimurium [8]) | MIC (Staphylococcus aureus [9]) | inhibition zone (IZ) (Candida albicans) | inhibition zone (IZ) (Staphylococcus aureus [10]) | inhibition zone (IZ) (Klebsiella aerogenes [12]) | inhibition zone (IZ) (Staphylococcus aureus [13]) | inhibition zone (IZ) (Klebsiella pneumoniae [14]) | inhibition zone (IZ) (Malassezia pachydermatis) | inhibition zone (IZ) (Shigella flexneri [16]) | inhibition (Proteus vulgaris [4]) | inhibition (Candida albicans) | inhibition (Malassezia pachydermatis) | inhibition (Shigella flexneri [16]) | also measured |
| --- | --- | --- | --- | --- | --- | --- | --- | --- | --- | --- | --- | --- | --- | --- | --- | --- | --- | --- | --- | --- | --- |
| Cc1ccc([C@H]2[C@@H]3CCCC=C3C(C#N)=C(N)[C@]23C(=O)Nc2ccccc23)cc1 | 8 mm | 1000 µg/mL (≈ 2620 µM) | 1000 µg/mL (≈ 2620 µM) | 12 mm | 12 mm | 250 µg/mL (≈ 655 µM) | 250 µg/mL (≈ 655 µM) | 9 mm | 1000 µg/mL (≈ 2620 µM) | 8 mm | 11 mm | 13 mm | 9 mm | 10 mm | 10 mm | 9 mm | – | – | – | – | MIC (Proteus vulgaris [11]): 250 µg/mL (≈ 655 µM); MIC (Staphylococcus aureus [15]): 250 µg/mL (≈ 655 µM); MIC (Salmonella typhimurium [17]): 1000 µg/mL (≈ 2620 µM); MIC (Klebsiella pneumoniae [18]): 500 µg/mL (≈ 1310 µM) |
| Cc1ccc([C@H]2[C@@H]3CCCCC=C3C(C#N)=C(N)[C@]23C(=O)Nc2ccccc23)cc1 | 13 mm | 250 µg/mL (≈ 632 µM) | 250 µg/mL (≈ 632 µM) | 12 mm | 14 mm | 250 µg/mL (≈ 632 µM) | 250 µg/mL (≈ 632 µM) | 16 mm | 250 µg/mL (≈ 632 µM) | 9 mm | 13 mm | 12 mm | 15 mm | 12 mm | 8 mm | 11 mm | – | – | – | – | MIC (Proteus vulgaris [11]): 250 µg/mL (≈ 632 µM); MIC (Staphylococcus aureus [15]): 250 µg/mL (≈ 632 µM); MIC (Salmonella typhimurium [17]): 125 µg/mL (≈ 316 µM); MIC (Klebsiella pneumoniae [18]): 250 µg/mL (≈ 632 µM) |
| COc1ccc([C@H]2[C@@H]3CCCC=C3C(C#N)=C(N)[C@]23C(=O)Nc2ccccc23)cc1 | 8 mm | – | – | – | 9 mm | – | – | 8 mm | – | 10 mm | 10 mm | 10 mm | 11 mm | 9 mm | 13 mm | 8 mm | inactive | – | – | – | – |
| N#CC1=C(N)[C@]2(C(=O)Nc3ccccc32)[C@@H](c2ccoc2)[C@@H]2CCCC=C12 | 8 mm | – | – | – | – | – | – | – | – | – | – | – | 10 mm | – | – | – | inactive | inactive | inactive | inactive | inhibition [5]: inactive; inhibition (Salmonella typhimurium [8]): inactive; inhibition (Staphylococcus aureus [10]): inactive; inhibition (Klebsiella aerogenes [12]): inactive; inhibition (Klebsiella pneumoniae [14]): inactive |
| N#CC1=C(N)[C@]2(C(=O)Nc3ccccc32)[C@@H](c2ccccn2)[C@@H]2CCCC=C12 | – | – | – | 10 mm | 9 mm | – | – | 11 mm | – | 12 mm | – | 8 mm | – | – | 11 mm | – | – | – | – | inactive | inhibition (Micrococcus luteus [1]): inactive; inhibition (Staphylococcus aureus [10]): inactive; inhibition (Staphylococcus aureus [13]): inactive; inhibition (Klebsiella pneumoniae [14]): inactive |
| N#CC1=C(N)[C@]2(C(=O)Nc3ccccc32)[C@@H](c2ccccc2F)[C@@H]2CCCC=C12 (mixture of isomers) | 10 mm | 1000 µg/mL | 250 µg/mL | 8 mm | 13 mm | 250 µg/mL | 250 µg/mL | 11 mm | 250 µg/mL | 10 mm | 17 mm | 14 mm | 12 mm | 10 mm | – | 9 mm | – | – | inactive | – | MIC (Proteus vulgaris [11]): 1000 µg/mL; MIC (Staphylococcus aureus [15]): 125 µg/mL; MIC (Salmonella typhimurium [17]): 250 µg/mL; MIC (Klebsiella pneumoniae [18]): 500 µg/mL |
| CC(=O)N1CCN(c2ccc(OCC3COC(Cn4ccnc4)(c4ccc(Cl)cc4Cl)O3)cc2)CC1 (racemic) [KETOCONAZOLE] | – | – | – | – | – | – | – | – | – | 28 mm | – | – | – | – | 26 mm | – | – | – | – | – | – |
| COc1ccc([C@H]2[C@@H]3CCCC=C3C(C#N)=C(N)C23C(=O)c2ccccc2C3=O)cc1 (relative stereo) | 11 mm | – | – | – | 12 mm | – | – | – | – | – | 11 mm | 10 mm | – | 10 mm | 10 mm | – | inactive | inactive | – | inactive | inhibition (Salmonella typhimurium [8]): inactive; inhibition (Staphylococcus aureus [13]): inactive |
| COc1ccc([C@H]2[C@@H]3CCC=C3C(C#N)=C(N)C23C(=O)c2ccccc2C3=O)cc1 (relative stereo) | 8 mm | – | – | – | – | – | – | – | – | – | – | – | 10 mm | 11 mm | – | – | inactive | inactive | inactive | inactive | inhibition [5]: inactive; inhibition (Salmonella typhimurium [8]): inactive; inhibition (Staphylococcus aureus [10]): inactive; inhibition (Klebsiella aerogenes [12]): inactive |
| N#CC1=C(N)C2(C(=O)c3ccccc3C2=O)[C@@H](c2ccccc2F)[C@@H]2CCCC=C12 (relative stereo) | 15 mm | 250 µg/mL (≈ 627 µM) | 250 µg/mL (≈ 627 µM) | 12 mm | 14 mm | 250 µg/mL (≈ 627 µM) | 250 µg/mL (≈ 627 µM) | 10 mm | 250 µg/mL (≈ 627 µM) | 10 mm | 14 mm | 12 mm | 13 mm | 16 mm | – | 14 mm | – | – | inactive | – | MIC (Proteus vulgaris [11]): 250 µg/mL (≈ 627 µM); MIC (Staphylococcus aureus [15]): 250 µg/mL (≈ 627 µM); MIC (Salmonella typhimurium [17]): 500 µg/mL (≈ 1250 µM); MIC (Klebsiella pneumoniae [18]): 125 µg/mL (≈ 314 µM) |
| N#CC1=C(N)C2(C(=O)c3ccccc3C2=O)[C@@H](c2ccc(Cl)cc2)[C@@H]2CCCC=C12 (relative stereo) | – | – | – | – | 8 mm | – | – | 10 mm | – | – | 9 mm | 13 mm | 13 mm | – | – | 8 mm | inactive | inactive | inactive | – | inhibition (Micrococcus luteus [1]): inactive; inhibition (Klebsiella pneumoniae [14]): inactive |
| N#CC1=C(N)C2(C(=O)c3ccccc3C2=O)[C@@H](c2ccc(Br)cc2)[C@@H]2CCCC=C12 (relative stereo) | – | – | – | – | – | – | – | 12 mm | – | 10 mm | 14 mm | – | 13 mm | 10 mm | – | – | inactive | – | inactive | inactive | inhibition (Micrococcus luteus [1]): inactive; inhibition [5]: inactive; inhibition (Klebsiella aerogenes [12]): inactive |
| Cc1ccc([C@H]2[C@@H]3CCCC=C3C(C#N)=C(N)C23C(=O)CCCC3=O)cc1 (relative stereo) | – | – | – | 9 mm | – | – | – | – | – | – | – | – | – | 10 mm | – | – | – | inactive | inactive | inactive | inhibition (Micrococcus luteus [1]): inactive; inhibition [5]: inactive; inhibition (Salmonella typhimurium [8]): inactive; inhibition (Staphylococcus aureus [10]): inactive; inhibition (Klebsiella aerogenes [12]): inactive; inhibition (Staphylococcus aureus [13]): inactive |
